Legend:
[1] = system: CC(C)[C@H](NC(=O)[C@H](CCC(=O)O)NC(=O)[C@H](CCC(=O)O)NC(=O)[C@@H](NC(=O)[C@H](CCC(=O)O)NC(=O)[C@H](CC(=O)O)NC(=O)[C@H](CC(=O)O)NC(=O)[C@@H](N)CCC(=O)O)[C@@H](C)c1ccc(O)cc1)C(=O)O; assay: (§1) Affinity towards tyrosine kinase Syk
Procedure, shortened: (§2)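 Syk purified from rat spleen (1 unit = 1 pmol phosphate/min to polyGlu4Tyr at 0.1 mg/mL). Kinetic assays at 30 °C in 50 mM Tris/HCl pH 7.5, 5 mM MnCl2, 20 µM [γ33P]ATP, 10 units enzyme, varied peptide substrate. Stopped with 1 N HCl, heated to hydrolyse ATP, Pi removed as phosphomolybdic complex; aqueous phosphopeptide counted by scintillation; Km derived.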

[2] = system: CC(C)[C@H](NC(=O)[C@H](CCC(=O)O)NC(=O)[C@H](CCC(=O)O)NC(=O)[C@@H]1Cc2cc(O)ccc2CN1C(=O)[C@H](CCC(=O)O)NC(=O)[C@H](CC(=O)O)NC(=O)[C@H](CC(=O)O)NC(=O)[C@@H](N)CCC(=O)O)C(=O)O; assay: as §1; procedure, shortened: as §2
[3] = system: CC(C)[C@H](NC(=O)[C@H](CCC(=O)O)NC(=O)[C@H](CCC(=O)O)NC(=O)[C@H](Cc1ccc(O)cc1)NC(=O)[C@H](CCC(=O)O)NC(=O)[C@H](CC(=O)O)NC(=O)[C@H](CC(=O)O)NC(=O)[C@@H](N)CCC(=O)O)C(=O)O; assay: as §1; procedure, shortened: as §2
[4] = system: CC(C)[C@H](NC(=O)[C@H](CCC(=O)O)NC(=O)[C@H](CCC(=O)O)NC(=O)[C@]1(NC(=O)[C@H](CCC(=O)O)NC(=O)[C@H](CC(=O)O)NC(=O)[C@H](CC(=O)O)NC(=O)[C@@H](N)CCC(=O)O)Cc2ccc(O)cc2C1)C(=O)O; assay: as §1; procedure, shortened: as §2
[5] = system: CC(C)[C@H](NC(=O)[C@H](CCC(=O)O)NC(=O)[C@H](CCC(=O)O)NC(=O)[C@H]1Cc2cc(O)ccc2CN1C(=O)[C@H](CCC(=O)O)NC(=O)[C@H](CC(=O)O)NC(=O)[C@H](CC(=O)O)NC(=O)[C@@H](N)CCC(=O)O)C(=O)O; assay: as §1; procedure, shortened: as §2
[6] = system: CC(C)[C@H](NC(=O)[C@H](CCC(=O)O)NC(=O)[C@H](CCC(=O)O)NC(=O)[C@]1(NC(=O)[C@H](CCC(=O)O)NC(=O)[C@H](CC(=O)O)NC(=O)[C@H](CC(=O)O)NC(=O)[C@@H](N)CCC(=O)O)CCc2cc(O)ccc2C1)C(=O)O; assay: as §1; procedure, shortened: as §2
[7] = system: CC(C)[C@H](NC(=O)[C@H](CCC(=O)O)NC(=O)[C@H](CCC(=O)O)NC(=O)[C@@]1(NC(=O)[C@H](CCC(=O)O)NC(=O)[C@H](CC(=O)O)NC(=O)[C@H](CC(=O)O)NC(=O)[C@@H](N)CCC(=O)O)CCc2cc(O)ccc2C1)C(=O)O; assay: as §1; procedure, shortened: as §2
[8] = system: CC(C)[C@H](NC(=O)[C@H](CCC(=O)O)NC(=O)[C@H](CCC(=O)O)NC(=O)[C@](C)(Cc1ccc(O)cc1)NC(=O)[C@H](CCC(=O)O)NC(=O)[C@H](CC(=O)O)NC(=O)[C@H](CC(=O)O)NC(=O)[C@@H](N)CCC(=O)O)C(=O)O; assay: as §1; procedure, shortened: as §2
[9] = system: CC(C)[C@H](NC(=O)[C@H](CCC(=O)O)NC(=O)[C@H](CCC(=O)O)NC(=O)[C@H](NC(=O)[C@H](CCC(=O)O)NC(=O)[C@H](CC(=O)O)NC(=O)[C@H](CC(=O)O)NC(=O)[C@@H](N)CCC(=O)O)[C@@H](C)c1ccc(O)cc1)C(=O)O; assay: as §1; procedure, shortened: as §2
[10] = system: CC(C)[C@H](NC(=O)[C@H](CCC(=O)O)NC(=O)[C@H](CCC(=O)O)NC(=O)[C@@]1(NC(=O)[C@H](CCC(=O)O)NC(=O)[C@H](CC(=O)O)NC(=O)[C@H](CC(=O)O)NC(=O)[C@@H](N)CCC(=O)O)Cc2ccc(O)cc2C1)C(=O)O; assay: as §1; procedure, shortened: as §2
[11] = system: CC(C)[C@H](NC(=O)[C@H](CCC(=O)O)NC(=O)[C@H](CCC(=O)O)NC(=O)[C@H](Cc1cccc(O)c1)NC(=O)[C@H](CCC(=O)O)NC(=O)[C@H](CC(=O)O)NC(=O)[C@H](CC(=O)O)NC(=O)[C@@H](N)CCC(=O)O)C(=O)O; assay: as §1; procedure, shortened: as §2

## Tyrosine-protein kinase SYK (Homo sapiens) (from UniProt P43405)
[1]
  Km: 6.5 µM
[2]
  Km: 124 µM
[3]
  Km: 3.6 µM
[4]
  Km: 17.3 µM
[5]
  Km: 136 µM
[6]
  Km: 98 µM
[7]
  Km: 3.6 µM
[8]
  Km: 87.7 µM
[9]
  Km: 63.2 µM
[10]
  Km: 146 µM
[11]
  Km: 5.5 µM
